Source: ChEMBL document CHEMBL1157314, “Antibacterial, partially acetylated oligorhamnosides from Cleistopholis patens” (2006)
Converted amounts (≈) assume the structure as drawn. The source made the active and inactive calls. No cut-off for these calls is given here.

Columns and labels:
Assay type in all cases: functional
Staphylococcus aureus [1] = test: Antibacterial activity against methicillin-resistant Staphylococcus aureus ATCC 33591 after 24 hrs by broth microdilution method; conditions: for MIC: ATCC 33591, 24 h
Method in brief: (§1)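 Broth microdilution following NCCLS M7-A6 (2003), with inoculum at the recommended densities. Isolates were placed into panel wells with an autoinoculator and grown in cation-adjusted Mueller-Hinton broth at 35°C in ambient air for overnight to 24 h. Panels were read by eye, and the MIC was taken as no visible growth.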

Staphylococcus aureus [2] = test: Antibacterial activity against methicillin-resistant Staphylococcus aureus 78-13607A after 24 hrs by broth microdilution method; method in brief: as §1
Staphylococcus aureus [3] = test: Antibacterial activity against linezolid-resistant Staphylococcus aureus 106-12591A isolate after 24 hrs by broth microdilution method; method in brief: as §1
Staphylococcus aureus [4] = test: Antibacterial activity against oxacillin-susceptible Staphylococcus aureus ATCC 29213 after 24 hrs by broth microdilution method; conditions: ATCC 29213, 24 h; method in brief: as §1
Staphylococcus aureus [5] = test: Antibacterial activity against oxacillin-resistant Staphylococcus aureus ATCC 33591 after 24 hrs by broth microdilution method; conditions: ATCC 33591, 24 h; method in brief: as §1
[6] = tested on: Staphylococcus epidermidis; test: Antibacterial activity against oxacillin-susceptible Staphylococcus epidermidis isolate 12-1788A isolate after 24 hrs by broth microdilution method
[7] = tested on: Staphylococcus haemolyticus; test: Antibacterial activity against oxacillin-resistant Staphylococcus haemolyticus 107-1240C isolate after 24 hrs by broth microdilution method; method in brief: as §1
Enterococcus faecalis [8] = test: Antibacterial activity against ampicillin and vancomycin-susceptible Enterococcus faecalis ATCC 29212 after 24 hrs by broth microdilution method; conditions: ATCC 29212, 24 h; method in brief: as §1
Enterococcus faecium [9] = test: Antibacterial activity against ampicillin and vancomycin-resistant Enterococcus faecium 24-45A isolate after 24 hrs by broth microdilution method; method in brief: as §1
Streptococcus pneumoniae [10] = test: Antibacterial activity against penicillin-intermediate resistant Streptococcus pneumoniae ATCC 49619 after 24 hrs by broth microdilution method; conditions: ATCC 49619, 24 h; method in brief: as §1
Streptococcus pneumoniae [11] = test: Antibacterial activity against penicillin-resistant Streptococcus pneumoniae 33-50B isolate after 24 hrs by broth microdilution method; method in brief: as §1
Corynebacterium jeikeium = test: Antibacterial activity against Corynebacterium jeikeium 15-196A isolate after 24 hrs by broth microdilution method
Method in brief: (§2)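 Broth microdilution following NCCLS M7-A6 (2003) inocula; isolates transferred aseptically into panel wells with an autoinoculator; cation-adjusted Mueller-Hinton broth; incubated overnight to 24 h at 35°C in ambient air; panels read by eye, MIC taken as lowest concentration with no visible growth.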

Bacillus cereus = test: Antibacterial activity against Bacillus cereus 24-59A isolate after 24 hrs by broth microdilution method
Streptococcus pyogenes = test: Antibacterial activity against erythromycin-resistant Streptococcus pyogenes 91-8747 isolate after 24 hrs by broth microdilution method; method in brief: as §1
Streptococcus mitis = test: Antibacterial activity against penicillin-resistant Streptococcus mitis 61-2900C isolate after 24 hrs by broth microdilution method; method in brief: as §1
Pseudomonas aeruginosa = test: Antibacterial activity against sPseudomonas aeruginosa ATCC 27853 after 24 hrs by broth microdilution method; conditions: ATCC 27853, 24 h; method in brief: as §2
Escherichia coli = test: Antibacterial activity against sEscherichia coli ATCC 25922 after 24 hrs by broth microdilution method; conditions: ATCC 25922, 24 h; method in brief: as §2
Staphylococcus aureus [12] = test: Antibacterial activity against mupirocin-resistant Staphylococcus aureus 4-90A isolate after 24 hrs by broth microdilution method; method in brief: as §1
Staphylococcus aureus [13] = test: Antibacterial activity against quinupristin/dalfopristin-resistant Staphylococcus aureus 300-12053A isolate after 24 hrs by broth microdilution method; method in brief: as §1
Staphylococcus [14] = test: Antibacterial activity against mupirocin-resistant coagulase negative Staphylococcus 63-18A isolate after 24 hrs by broth microdilution method; method in brief: as §1
Staphylococcus [15] = test: Antibacterial activity against quinupristin/dalfopristin-resistant coagulase negative Staphylococcus 90-10840A isolate after 24 hrs by broth microdilution method; method in brief: as §1
Staphylococcus [16] = test: Antibacterial activity against coagulase negative linezolid-resistant Staphylococcus 82-1645A isolate after 24 hrs by broth microdilution method; method in brief: as §1
Enterococcus faecalis [17] = test: Antibacterial activity against vancomycin-resistant Enterococcus faecalis 48-22D isolate with vanA phenotype after 24 hrs by broth microdilution method; method in brief: as §1
Enterococcus faecalis [18] = test: Antibacterial activity against vancomycin-resistant Enterococcus faecalis 82-876D with vanB phenotype isolate after 24 hrs by broth microdilution method; method in brief: as §1
Enterococcus faecalis [19] = test: Antibacterial activity against linezolid-resistant Enterococcus faecalis 15-5341 isolate after 24 hrs by broth microdilution method; method in brief: as §1
Enterococcus faecalis [20] = test: Antibacterial activity against gentamycin and streptomycin-resistant Enterococcus faecalis 39-11D isolate after 24 hrs by broth microdilution method; method in brief: as §1
Enterococcus faecium [21] = test: Antibacterial activity against vancomycin-resistant Enterococcus faecium 103-1232D isolate with vanB phenotype after 24 hrs by broth microdilution method; method in brief: as §1
Enterococcus faecium [22] = test: Antibacterial activity against vancomycin-resistant Enterococcus faecium 15-206A isolate with vanA phenotype after 24 hrs by broth microdilution method; method in brief: as §1
Enterococcus faecium [23] = test: Antibacterial activity against linezolid-resistant Enterococcus faecium 11-4103A isolate after 24 hrs by broth microdilution method; method in brief: as §1
Enterococcus faecium [24] = test: Antibacterial activity against quinupristin/dalfopristin-resistant Enterococcus faecium 65-1208A isolate after 24 hrs by broth microdilution method; method in brief: as §1
Bacillus sp. [25] = test: Antibacterial activity against tetracycline-resistant Bacillus sp. 107-1461D isolate after 24 hrs by broth microdilution method; conditions: Bacillus sp. (in: firmicutes); method in brief: as §1
Bacillus sp. [26] = test: Antibacterial activity against trimethoprim/sulfamethaxazole-resistant Bacillus sp. 67-1057A isolate after 24 hrs by broth microdilution method; conditions: Bacillus sp. (in: firmicutes); method in brief: as §1
Bacillus sp. [27] = test: Antibacterial activity against erythromycin-resistant Bacillus sp. 32-2406A isolate after 24 hrs by broth microdilution method; conditions: Bacillus sp. (in: firmicutes); method in brief: as §1
Streptococcus pneumoniae [28] = test: Antibacterial activity against multidrug resistant Streptococcus pneumoniae 68-2307B isolate after 24 hrs by broth microdilution method; method in brief: as §1
Streptococcus pneumoniae [29] = test: Antibacterial activity against erythromycin and clindamycin-resistant Streptococcus pneumoniae 4-38B isolate after 24 hrs by broth microdilution method; method in brief: as §1
Streptococcus pneumoniae [30] = test: Antibacterial activity against erythromycin-resistant and clindamycin-susceptible Streptococcus pneumoniae 35-405B isolate after 24 hrs by broth microdilution method; method in brief: as §1
Corynebacterium sp. [31] = test: Antibacterial activity against doxycyclin-resistant Corynebacterium sp. 105-1513C isolate after 24 hrs by broth microdilution method; method in brief: as §1
Corynebacterium sp. [32] = test: Antibacterial activity against streptomycin-resistant Corynebacterium sp. 61-5454A isolate after 24 hrs by broth microdilution method; method in brief: as §1
Corynebacterium sp. [33] = test: Antibacterial activity against rifampin-resistant Corynebacterium sp. 58-9161A isolate after 24 hrs by broth microdilution method; method in brief: as §1
Streptococcus [34] = test: Antibacterial activity against erythromycin and clindamycin-resistant beta-haemolytic sStreptococcus 91-526D isolate after 24 hrs by broth microdilution method; method in brief: as §1
Streptococcus [35] = test: Antibacterial activity against erythromycin-resistant and clindamycin-susceptible beta-haemolytic sStreptococcus 109-820D isolate after 24 hrs by broth microdilution method; method in brief: as §1
Streptococcus [36] = test: Antibacterial activity against levofloxacin-resistant beta-haemolytic sStreptococcus 19-756A isolate after 24 hrs by broth microdilution method; method in brief: as §1
Streptococcus [37] = test: Antibacterial activity against mupirocin-resistant viridans group sStreptococcus 32-2395A isolate after 24 hrs by broth microdilution method; method in brief: as §1
Streptococcus [38] = test: Antibacterial activity against levafloxacin-resistant viridans group Streptococcus 107-6380A isolate after 24 hrs by broth microdilution method; method in brief: as §1
Streptococcus [39] = test: Antibacterial activity against linezolid-resistant viridans group Streptococcus 27-2832A isolate after 24 hrs by broth microdilution method; method in brief: as §1
Streptococcus [40] = test: Antibacterial activity against multidrug-resistant viridans group Streptococcus 58-1602D isolate after 24 hrs by broth microdilution method; method in brief: as §1

For `O=C(O)c1cn(C2CC2)c2cc(N3CCNCC3)c(F)cc2c1=O` [CIPROFLOXACIN], the MIC (Staphylococcus aureus [1]) was 0.5 µg/mL (≈ 1.51 µM) and the MIC (Staphylococcus aureus [2]) was greater than 4 µg/mL.

`CCCCCCCCCCCCO[C@@H]1O[C@@H](C)[C@H](O[C@@H]2O[C@@H](C)[C@H](OC(C)=O)[C@@H](O[C@@H]3O[C@@H](C)[C@H](OC(C)=O)[C@@H](O[C@@H]4O[C@@H](C)[C@H](OC(C)=O)[C@@H](O)[C@H]4O)[C@H]3OC(C)=O)[C@H]2O)[C@@H](O)[C@H]1O` showed an MIC (Staphylococcus aureus [3]) of 2 µg/mL (≈ 2.13 µM), an MIC (Staphylococcus aureus [1]) of 0.5 µg/mL (≈ 0.532 µM) and an MIC (Staphylococcus aureus [2]) of 1 µg/mL (≈ 1.06 µM). For the same compound, the MIC (Staphylococcus aureus [4]) was 4 µg/mL (≈ 4.26 µM), the MIC (Staphylococcus aureus [5]) was 2 µg/mL (≈ 2.13 µM) and the MIC [6] was greater than 32 µg/mL. It also gave an MIC [7] of 32 µg/mL (≈ 34.1 µM), an MIC (Enterococcus faecalis [8]) of 2 µg/mL (≈ 2.13 µM) and an MIC (Enterococcus faecium [9]) of 2 µg/mL (≈ 2.13 µM). The MIC (Streptococcus pneumoniae [10]) was 4 µg/mL (≈ 4.26 µM), the MIC (Streptococcus pneumoniae [11]) was 4 µg/mL (≈ 4.26 µM) and the MIC (Corynebacterium jeikeium) was 32 µg/mL (≈ 34.1 µM). The MIC (Bacillus cereus) was 2 µg/mL (≈ 2.13 µM), the MIC (Streptococcus pyogenes) was 4 µg/mL (≈ 4.26 µM) and the MIC (Streptococcus mitis) was 4 µg/mL (≈ 4.26 µM). It also gave an MIC (Pseudomonas aeruginosa) greater than 32 µg/mL, an MIC (Escherichia coli) greater than 32 µg/mL and an MIC (Staphylococcus aureus [12]) greater than 2 µg/mL. The MIC (Staphylococcus aureus [13]) was 2 µg/mL (≈ 2.13 µM), the MIC (Staphylococcus [14]) was greater than 32 µg/mL and the MIC (Staphylococcus [15]) was greater than 32 µg/mL. The MIC (Staphylococcus [16]) was greater than 32 µg/mL, the MIC (Enterococcus faecalis [17]) was 2 µg/mL (≈ 2.13 µM) and the MIC (Enterococcus faecalis [18]) was 2 µg/mL (≈ 2.13 µM). For the same compound, the MIC (Enterococcus faecalis [19]) was 2 µg/mL (≈ 2.13 µM), the MIC (Enterococcus faecalis [20]) was 2 µg/mL (≈ 2.13 µM) and the MIC (Enterococcus faecium [21]) was 2 µg/mL (≈ 2.13 µM). The MIC (Enterococcus faecium [22]) was 2 µg/mL (≈ 2.13 µM), the MIC (Enterococcus faecium [23]) was 2 µg/mL (≈ 2.13 µM) and the MIC (Enterococcus faecium [24]) was 2 µg/mL (≈ 2.13 µM). It also gave an MIC (Bacillus sp. [25]) of 2 µg/mL (≈ 2.13 µM), an MIC (Bacillus sp. [26]) of 2 µg/mL (≈ 2.13 µM) and an MIC (Bacillus sp. [27]) of 2 µg/mL (≈ 2.13 µM). The MIC (Streptococcus pneumoniae [28]) was 4 µg/mL (≈ 4.26 µM), the MIC (Streptococcus pneumoniae [29]) was 4 µg/mL (≈ 4.26 µM) and the MIC (Streptococcus pneumoniae [30]) was 4 µg/mL (≈ 4.26 µM). For the same compound, the MIC (Corynebacterium sp. [31]) was 16 µg/mL (≈ 17 µM), the MIC (Corynebacterium sp. [32]) was 16 µg/mL (≈ 17 µM) and the MIC (Corynebacterium sp. [33]) was 16 µg/mL (≈ 17 µM). The MIC (Streptococcus [34]) was 4 µg/mL (≈ 4.26 µM), the MIC (Streptococcus [35]) was 4 µg/mL (≈ 4.26 µM) and the MIC (Streptococcus [36]) was 4 µg/mL (≈ 4.26 µM). For the same compound, the MIC (Streptococcus [37]) was 4 µg/mL (≈ 4.26 µM), the MIC (Streptococcus [38]) was 4 µg/mL (≈ 4.26 µM) and the MIC (Streptococcus [39]) was 4 µg/mL (≈ 4.26 µM). For the same compound, the MIC (Streptococcus [40]) was 4 µg/mL (≈ 4.26 µM).

`CC(=O)NC[C@H]1CN(c2ccc(N3CCOCC3)c(F)c2)C(=O)O1` was tested, and the Activity (Staphylococcus aureus [1]) was “Active” and the Activity (Staphylococcus aureus [2]) was “Active”.

`O=C(N[C@H](CO)[C@H](O)c1ccc([N+](=O)[O-])cc1)C(Cl)Cl` [CHLORAMPHENICOL] showed an MIC (Staphylococcus aureus [1]) greater than 16 µg/mL.

`CCC[C@@H]1C[C@@H](C(=O)N[C@@H]([C@H]2O[C@H](SC)[C@H](O)[C@@H](O)[C@H]2O)[C@H](C)Cl)N(C)C1` [CLINDAMYCIN] was tested, and the MIC (Staphylococcus aureus [1]) was greater than 8 µg/mL and the MIC (Staphylococcus aureus [2]) was 0.12 µg/mL (≈ 0.282 µM).

For `Cc1onc(-c2ccccc2)c1C(=O)N[C@@H]1C(=O)N2[C@@H]1SC(C)(C)[C@@H]2C(=O)O` [OXACILLIN], the MIC (Staphylococcus aureus [1]) was greater than 8 µg/mL and the MIC (Staphylococcus aureus [2]) was 8 µg/mL (≈ 19.9 µM).
